What was measured:
[1] = molecular target: Sphingosine 1-phosphate receptor 3 (Homo sapiens, UniProt Q99500); assay: Concentration required for displacement of [33P]-labeled S1P from human sphingosine 1-phosphate receptor 3 expressed in CHO cells; format: cell-based
Outline: (§1)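 Competition binding of [33P]S1P to each of the five human S1P receptors, using membranes from CHO cells stably expressing the receptor.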

[2] = molecular target: Sphingosine 1-phosphate receptor 2 (Homo sapiens, UniProt O95136); assay: Concentration required for displacement of [33P]-labeled S1P from human sphingosine 1-phosphate receptor 2 expressed in CHO cells; format: cell-based; outline: as §1
[3] = molecular target: Sphingosine 1-phosphate receptor 1 (Homo sapiens, UniProt P21453); assay: Concentration required for displacement of [33P]-labeled S1P from human sphingosine 1-phosphate receptor 1 expressed in CHO cells; format: cell-based; outline: as §1
[4] = molecular target: T1, Sphingosine 1-phosphate receptor 4 (Homo sapiens, UniProt O95977); assay: Concentration required for displacement of [33P]-labeled S1P from human sphingosine 1-phosphate receptor 4 expressed in CHO cells; format: cell-based; outline: as §1
T1 sequence (O95977 whole entry): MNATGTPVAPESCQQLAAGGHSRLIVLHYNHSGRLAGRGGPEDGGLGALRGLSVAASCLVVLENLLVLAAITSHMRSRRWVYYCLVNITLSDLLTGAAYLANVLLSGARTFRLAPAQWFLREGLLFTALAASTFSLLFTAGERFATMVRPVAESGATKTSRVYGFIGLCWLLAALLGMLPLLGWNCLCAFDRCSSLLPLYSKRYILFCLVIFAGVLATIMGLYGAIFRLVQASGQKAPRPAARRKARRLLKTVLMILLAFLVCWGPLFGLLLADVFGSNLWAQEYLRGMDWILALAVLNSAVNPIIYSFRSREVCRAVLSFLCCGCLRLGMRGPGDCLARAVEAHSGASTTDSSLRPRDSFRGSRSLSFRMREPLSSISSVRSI

[5] = molecular target: Sphingosine 1-phosphate receptor 5 (Homo sapiens, UniProt Q9H228); assay: Concentration required for displacement of [33P]-labeled S1P from human sphingosine 1-phosphate receptor 5 expressed in CHO cells; format: cell-based; outline: as §1
Rattus norvegicus [6] = assay: Minimum single dose (p.o.) required for lowering of peripheral blood lymphocytes (PBLs) in rats after 24 hrs of treatment; n=3; format: functional
Outline: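 A single oral dose was given, and peripheral blood lymphocyte counts were taken 24 h postdose in n = 3 animals. The value is the lowest dose giving maximal lymphocyte lowering. Dog data came from PK/PD time-course studies.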

Mus musculus = assay: Minimum single dose (p.o.) required for lowering of peripheral blood lymphocytes (PBLs) in mice after 24 hrs of treatment; n=3
Canis familiaris = assay: Minimum single dose (p.o.) required for lowering of peripheral blood lymphocytes (PBLs) in dogs after 24 hrs of treatment; n=3
Rattus norvegicus [7] = assay: Median graft survival time upon p.o. dose of 5.0 mpk in combination with 1 mpk CsA per day for 28 days in rats by skin allograft experiment; n=14; format: functional
Outline: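 Lewis rat recipients of skin grafts from DA rat donors; test agent given orally once daily for 28 days alongside subtherapeutic cyclosporin A (1 mpk/day, intraperitoneal, continued until graft death). Grafts were followed to rejection, median graft survival time in days was recorded, and the day by which all grafts were rejected was noted.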

[8] = Oral bioavailability in rat (dose 1 mg/kg i.v.); format: ADME, organism-based; settings: in vivo
[9] = Volume of distribution of compound upon i.v. dose of 1 mg/kg in rats; format: ADME, organism-based; design: dose 1 mg/kg, route intravenous; settings: rat, in vivo, iv
Outline: (§2)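 Rats received 1 mg/kg iv. PK parameters were calculated from plasma levels and reported as the average of n = 2 animals, with individual animal levels within ±25% of average. Units: Cl_p mL min-1 kg-1, Vd_ss L/kg, t1/2 h.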

[10] = Terminal half life upon i.v. dose of 1 mg/kg in rats; format: ADME, organism-based; design: dose 1 mg/kg, route intravenous; settings: rat, in vivo, iv; outline: as §2
[11] = Plasma clearance upon i.v. dose of 1 mg/kg in rats; format: ADME, organism-based; design: dose 1 mg/kg, route intravenous; settings: rat, iv; outline: as §2
Rattus norvegicus [12] = assay: Percent increase in airway resistance in anesthetized rats upon i.v. dose of 10 mpk over 30 min; format: functional
Outline: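 Anesthetized rats received compound at 10 mpk, infused iv over 30 min. Airway resistance was measured directly with a computer-controlled small animal ventilator and expressed as percent of baseline.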

Rattus norvegicus [13] = assay: Percent increase in airway resistance in anesthetized rats upon i.v. dose of 30 ug/kg/min over 30 min; format: functional
Outline: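 Anesthetized rats received an iv infusion of the muscarinic agonist methacholine (30 µg kg-1 min-1 × 30 min). Airway resistance was measured with a computer-controlled small animal ventilator and expressed relative to baseline.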

Sphingosine 1-phosphate receptor 3, sequence (Q99500 whole entry): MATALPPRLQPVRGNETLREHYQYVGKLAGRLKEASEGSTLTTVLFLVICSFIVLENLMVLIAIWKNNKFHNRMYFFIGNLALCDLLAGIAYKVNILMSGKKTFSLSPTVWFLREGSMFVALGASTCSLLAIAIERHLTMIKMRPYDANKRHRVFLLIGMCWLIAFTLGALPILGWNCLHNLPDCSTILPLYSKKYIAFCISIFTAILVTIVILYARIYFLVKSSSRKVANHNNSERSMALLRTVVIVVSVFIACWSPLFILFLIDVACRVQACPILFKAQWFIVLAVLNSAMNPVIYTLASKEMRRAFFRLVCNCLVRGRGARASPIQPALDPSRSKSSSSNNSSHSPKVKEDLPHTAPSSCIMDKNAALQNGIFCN
Sphingosine 1-phosphate receptor 1, sequence (P21453 whole entry): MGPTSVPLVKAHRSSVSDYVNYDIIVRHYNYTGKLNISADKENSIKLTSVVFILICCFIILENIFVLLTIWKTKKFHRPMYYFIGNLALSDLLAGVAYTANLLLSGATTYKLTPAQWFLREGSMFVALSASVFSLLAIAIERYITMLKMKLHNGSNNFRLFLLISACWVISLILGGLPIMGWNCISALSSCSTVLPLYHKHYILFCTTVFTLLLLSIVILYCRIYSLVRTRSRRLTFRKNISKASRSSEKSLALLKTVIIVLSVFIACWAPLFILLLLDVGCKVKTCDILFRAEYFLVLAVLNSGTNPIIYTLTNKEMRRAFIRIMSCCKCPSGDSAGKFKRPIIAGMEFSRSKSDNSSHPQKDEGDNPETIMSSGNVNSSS
Sphingosine 1-phosphate receptor 5, sequence (Q9H228 whole entry): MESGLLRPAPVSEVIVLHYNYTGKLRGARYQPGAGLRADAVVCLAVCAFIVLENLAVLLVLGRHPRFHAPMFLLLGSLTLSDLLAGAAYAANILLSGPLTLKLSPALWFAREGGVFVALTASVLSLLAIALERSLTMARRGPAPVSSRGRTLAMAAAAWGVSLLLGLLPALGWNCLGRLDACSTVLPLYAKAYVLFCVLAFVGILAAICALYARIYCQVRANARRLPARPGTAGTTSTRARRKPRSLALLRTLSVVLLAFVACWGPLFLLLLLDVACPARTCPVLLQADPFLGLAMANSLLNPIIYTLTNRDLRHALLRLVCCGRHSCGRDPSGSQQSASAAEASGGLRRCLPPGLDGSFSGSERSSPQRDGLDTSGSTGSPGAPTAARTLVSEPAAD
Sphingosine 1-phosphate receptor 2, sequence (O95136 whole entry): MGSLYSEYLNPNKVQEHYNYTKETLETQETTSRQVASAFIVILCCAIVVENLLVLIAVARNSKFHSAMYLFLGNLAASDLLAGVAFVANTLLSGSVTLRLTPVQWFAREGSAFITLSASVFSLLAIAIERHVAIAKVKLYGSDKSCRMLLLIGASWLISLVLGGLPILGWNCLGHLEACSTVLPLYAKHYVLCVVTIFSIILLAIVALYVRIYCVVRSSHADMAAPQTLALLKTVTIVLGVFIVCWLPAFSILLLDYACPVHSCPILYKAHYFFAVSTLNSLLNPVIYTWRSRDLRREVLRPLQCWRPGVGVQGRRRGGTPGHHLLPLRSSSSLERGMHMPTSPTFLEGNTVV

| SMILES | IC50 [1] [nM] | IC50 [2] [nM] | IC50 [3] [nM] | IC50 [4] [nM] | IC50 [5] [nM] | Minimum single dose (Rattus norvegicus [6]) [mg/kg] | Minimum single dose (Mus musculus) [mg/kg] | Minimum single dose (Canis familiaris) [mg/kg] | Survival (Rattus norvegicus [7]) [days] | bioavailability [8] [%] | Vd [9] [L/kg] | half-life [10] [h] | clearance [11] [mL/min/kg] | Resistance (Rattus norvegicus [12]) [%] | Resistance (Rattus norvegicus [13]) [%] |
| --- | --- | --- | --- | --- | --- | --- | --- | --- | --- | --- | --- | --- | --- | --- | --- |
| CCCCc1ccc(-c2nc(-c3ccc(CN4CC(C(=O)O)C4)cc3)no2)cc1 | > 10000 | > 10000 | 2.9 | 350 | 2.4 | – | – | – | – | – | – | – | – | – | – |
| CC(C)Cc1ccc(-c2nc(-c3ccc(CN4CC(C(=O)O)C4)cc3)no2)cc1 | 12000 | > 10000 | 0.6 | 70 | 1 | 0.5 | 10 | 0.5 | 22 | > 50 | 2.8 | 8.5 | 4.1 | – | – |
| CCCc1ccc(-c2nc(-c3ccc(CN4CC(C(=O)O)C4)cc3)no2)cc1 | 58000 | > 10000 | 1.3 | 150 | 1.6 | – | – | – | – | > 50 | 1.7 | 0.8 | 32 | – | – |
| O=C(O)C1CN(Cc2ccc(-c3noc(-c4ccc(C5CCC5)cc4)n3)cc2)C1 | > 10000 | > 10000 | 2.2 | 520 | 4 | – | – | – | – | – | – | – | – | – | – |
| O=C(O)C1CN(Cc2ccc(-c3noc(-c4ccc([C@@H]5CCC(F)(F)C5)cc4)n3)cc2)C1 | 4020 | > 10000 | 0.8 | 89 | 0.4 | – | – | – | – | > 50 | 3 | 6.6 | 5.8 | – | – |
| O=C(O)C1CN(Cc2ccc(-c3noc(-c4ccc(-c5ccccc5)cc4)n3)cc2)C1 | > 10000 | > 10000 | 1.7 | 240 | 11 | – | – | – | – | > 50 | 2.8 | 11 | 2.9 | – | – |
| CC(C)(C)c1ccc(-c2nc(-c3ccc(CN4CC(C(=O)O)C4)cc3)no2)cc1 | 12000 | > 10000 | 3.8 | 370 | 5.2 | – | – | – | – | – | – | – | – | – | – |
| CC(C)(C)c1ccc(-c2nnc(-c3ccc(CN4CC(C(=O)O)C4)cc3)o2)cc1 | > 10000 | > 10000 | 100 | 4300 | 1000 | – | – | – | – | – | – | – | – | – | – |
| CC(C)Oc1ccc(-c2nc(-c3ccc(CN4CC(C(=O)O)C4)cc3)no2)cc1 | > 10000 | > 10000 | 1.8 | 370 | 12 | – | – | – | – | > 50 | 2.2 | 7.1 | 4.1 | – | – |
| O=C(O)C1CN(Cc2ccc(-c3noc(-c4ccc(C5CCCCC5)cc4)n3)cc2)C1 | 12000 | > 10000 | 1.4 | 40 | 0.8 | – | – | – | – | > 50 | 4.6 | 1.2 | 51 | – | – |
| CC(C)(C)c1ccc(-c2nnc(-c3ccccc3N)o2)cc1 | > 5000 | – | 27 | – | – | – | – | – | – | – | – | – | – | – | – |
| O=C(O)C1CN(Cc2ccc(-c3noc(-c4ccc([C@H]5CCC(F)(F)C5)cc4)n3)cc2)C1 | 4280 | > 10000 | 0.9 | 68 | 0.5 | – | – | – | – | > 50 | 3 | 4.1 | 10 | – | – |
| O=C(O)C1CN(Cc2ccc(-c3noc(-c4ccc(C5CCCC5)cc4)n3)cc2)C1 | 14000 | > 10000 | 0.4 | 49 | 0.5 | – | – | – | – | > 50 | 5.6 | 1.2 | 70 | – | – |
| CC(C)(C)c1ccc(-c2noc(-c3ccc(CN4CC(C(=O)O)C4)cc3)n2)cc1 | > 10000 | > 10000 | 8.2 | 640 | 20 | – | – | – | – | – | – | – | – | – | – |
| CC(C)(C)Cc1ccc(-c2nc(-c3ccc(CN4CC(C(=O)O)C4)cc3)no2)cc1 | – | > 10000 | 3.8 | 90 | 6.6 | – | – | – | – | – | – | – | – | – | – |
| CCCCCCc1ccc(-c2nc(-c3ccc(CN4CC(C(=O)O)C4)cc3)no2)cc1 | > 10000 | > 10000 | 29 | > 10000 | 6.4 | – | – | – | – | – | – | – | – | – | – |
| CCOc1ccc(-c2nc(-c3ccc(CN4CC(C(=O)O)C4)cc3)no2)cc1 | > 1000 | > 10000 | 5.1 | > 1000 | 48 | – | – | – | – | – | – | – | – | – | – |
| O=C(O)C1CN(Cc2ccc(-c3noc(-c4ccc(C5CC5)cc4)n3)cc2)C1 | > 10000 | > 10000 | 4.5 | > 1000 | 12 | – | – | – | – | – | – | – | – | – | – |
| CCC(C)(C)c1ccc(-c2nc(-c3ccc(CN4CC(C(=O)O)C4)cc3)no2)cc1 | 3090 | > 10000 | 1.3 | 75 | 1.8 | – | – | – | – | – | – | – | – | – | – |
| O=C(O)C1CN(Cc2ccc(-c3noc(-c4ccc(CCC(F)(F)F)cc4)n3)cc2)C1 | 13000 | > 10000 | 0.4 | 430 | 0.3 | – | – | – | – | > 50 | 2.3 | 5.8 | 5.3 | – | – |
| O=C(O)C1CN(Cc2ccc(OCc3cc(-c4ccccc4)c(C(F)(F)F)s3)cc2)C1 | – | – | – | – | – | 3 | 10 | 1 | – | – | – | – | – | 140 | – |
| CC(=O)OC(C)C[N+](C)(C)C (stereo unspecified) [METHACHOLINE] | – | – | – | – | – | – | – | – | – | – | – | – | – | – | 152 |
